The values that follow come from ChEMBL document CHEMBL3102740, “Antcamphins A-L, ergostanoids from Antrodia camphorata” (J Nat Prod, 2014).

The test system of one data set is Hs68. Kind of data set: Cytotoxicity against human HS68 cells at 25 to 200 uM after 48 hrs by SRB assay. The settings on record: hs68, 48 h. The format is cell-based. The procedure, abridged: (§1)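 Cells exposed to each compound for 48 h; growth measured by sulforhodamine B staining. Compounds dissolved in DMSO, then diluted into growth medium. Cisplatin served as positive control. IC50 values derived from the SRB read-out.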

A further data set deals with A549. In words: Cytotoxicity against human A549 cells after 48 hrs by SRB assay. The format is functional, cell-based. The note with it: A549, 48 h. The procedure, abridged:
as §1
(In SRB staining, fixed cells bind dye roughly in proportion to their protein.)

The subject of a further data set is MDA-MB-231. In words: Cytotoxicity against human MDA-MB-231 cells after 48 hrs by SRB assay. The format is functional, cell-based. The note with it: MDA-MB-231, 48 h. The procedure, abridged: as §1

The IC50 is the midpoint of a concentration-inhibition curve. On to `C=C(CC[C@@H](C)[C@H]1CC[C@H]2C3=C(C(=O)C[C@]12C)[C@@]1(C)CCC(=O)[C@@H](C)[C@@H]1CC3=O)[C@H](C)C(=O)O` [ANTCIN B], for which the Activity result in the data set on Hs68 is on record as “Non-toxic”. For the same molecule, the IC50 in the data set on A549 came out at 57.4 µM; in the data set with MDA-MB-231, 44 µM.
On to `C=C(CC[C@@H](C)[C@H]1CC[C@H]2C3=C(C(=O)C[C@]12C)[C@@]1(C)CC[C@@H](O)[C@](C)(O)[C@@H]1C[C@@H]3O)[C@H](C)C(=O)O`, for which the Activity entry with Hs68 is “Non-toxic”.
Consider `C=C(CC[C@@H](C)[C@H]1CC[C@H]2C3=C(C(=O)C[C@]12C)[C@@]1(C)CCC(=O)[C@](C)(O)[C@@H]1C[C@@H]3O)[C@H](C)C(=O)O`, for which the Activity result in the data set with Hs68 is “Non-toxic”. Further, the IC50 in the data set with A549 came to 80.2 µM; in the data set with MDA-MB-231, 58.6 µM.
As for `C=C(CC[C@@H](C)[C@H]1CC[C@H]2C3=C(C(=O)C[C@]12C)[C@@]1(C)CCC(=O)[C@@H](C)[C@@H]1C[C@@H]3O)[C@@H](C)C(=O)O`, the Activity result in the data set with Hs68 is “Non-toxic”. Moreover, the IC50 in the data set with A549 is 33.1 µM; in the data set with MDA-MB-231, 25.1 µM.
As to `C=C(CC[C@@H](C(=O)O)[C@H]1CC[C@@]2(C)C3=C(CC[C@]12C)[C@@]1(C)CC[C@H](O)C(C)(C)[C@@H]1CC3)C(C)C` [EBURICOIC ACID], the Activity result in the data set with Hs68 was “Non-toxic”.
On to `C=C(CC[C@@H](C)[C@H]1CC[C@H]2C3=C(C(=O)C[C@]12C)[C@@]1(C)CCC(=O)[C@](C)(O)[C@@H]1C[C@@H]3O)[C@@H](C)C(=O)OC`, for which the Activity result in the data set with Hs68 was “Non-toxic”. Further, the IC50 was determined as 93.2 µM in the data set with A549 and 71.5 µM in the data set on MDA-MB-231.
With `C=C(CC[C@@H](C)[C@H]1CC[C@H]2C3=C(C(=O)C[C@]12C)[C@@]1(C)CC[C@H](O)[C@@H](C)[C@@H]1C[C@@H]3O)[C@@H](C)C(=O)O`, the Activity result in the data set on Hs68 is given as “Non-toxic”.
For the molecule `C=C(CC[C@@H](C)[C@H]1CC[C@H]2C3=C(C(=O)C[C@]12C)[C@@]1(C)CCC(=O)[C@@H](C)[C@@H]1C[C@@H]3O)[C@H](C)C(=O)O`, the Activity entry in the data set on Hs68 is “Non-toxic”. Further, the IC50 stood at 76.2 µM with A549 and 74.2 µM in the data set with MDA-MB-231.
With `C=C(CC[C@@H](C)[C@H]1CC[C@H]2C3=C(C(=O)[C@H](O)[C@]12C)[C@@]1(C)CC[C@@H](O)[C@@H](C)[C@@H]1CC3=O)[C@H](C)C(=O)O`, in the data set with Hs68, the Activity result is recorded as “Non-toxic”. Besides, the figures for the IC50 in the data set with A549 and with MDA-MB-231 were 32.8 µM and 38.6 µM, respectively.
For the molecule `C=C(CC[C@@H](C)[C@H]1CC[C@H]2C3=C(C(=O)C[C@]12C)[C@@]1(C)CC[C@H](O)[C@@H](C)[C@@H]1C[C@@H]3O)[C@H](C)C(=O)O`, the Activity result in the data set with Hs68 is “Non-toxic”.
Turning to `C=C(CC[C@@H](C)[C@H]1CC[C@H]2C3=C(C(=O)C[C@]12C)[C@@]1(C)CCC(=O)[C@](C)(O)[C@@H]1C[C@@H]3O)[C@H](C)C(=O)OC`, in the data set on Hs68, the Activity result is reported as “Non-toxic”. Besides, the IC50 was determined as 73.2 µM with A549 and 76.8 µM in the data set with MDA-MB-231.
In the case of `C=C(CC[C@@H](C)[C@H]1CC[C@H]2C3=C(C(=O)[C@H](O)[C@]12C)[C@@]1(C)CC[C@@H](O)[C@@H](C)[C@@H]1CC3=O)[C@@H](C)C(=O)O`, the Activity result with Hs68 is “Non-toxic”. Besides, the IC50 with A549 turned out to be 22 µM; in the data set with MDA-MB-231, 23.7 µM.
For `C=C(CC[C@@H](C)[C@H]1CC[C@H]2C3=C(C(=O)[C@H](O)[C@]12C)[C@@]1(C)CC[C@@H](O)[C@@H](C)[C@@H]1C[C@@H]3O)C(C)C(=O)O` (some centres not stated) [CAMPHORATIN A] the same measures were “Non-toxic”, 92.1 µM and 93.5 µM.
`C=C(CC[C@@H](C(=O)O)[C@H]1C[C@H](O)[C@@]2(C)C3=CC[C@H]4C(C)(C)[C@@H](O)CC[C@]4(C)C3=CC[C@]12C)C(C)C`: in the data set with Hs68, the Activity result is recorded as “Non-toxic”.
As to `C=C(CC[C@@H](C)[C@H]1CC[C@H]2C3=C(C(=O)C[C@]12C)[C@@]1(C)CCC(=O)[C@@H](C)[C@@H]1CC3)C(C)C(=O)O` (some centres not stated) [ANTCIN A], the Activity entry in the data set with Hs68 was “Non-toxic”. The IC50 with A549 is 39.4 µM; in the data set on MDA-MB-231, 29.6 µM.
For the molecule `C/C(C=O)=C(\C)CC[C@@H](C)[C@H]1CC[C@H]2C3=C(C(=O)C[C@]12C)[C@@]1(C)CCC(=O)[C@@H](C)[C@@H]1CC3`, the Activity entry in the data set with Hs68 is “Non-toxic”.
As for `C=C(CC[C@@H](C)[C@H]1CC=C2C3=C(C(=O)C[C@@]21C)[C@@]1(C)CCC(=O)[C@@H](C)[C@@H]1C[C@@H]3O)C(C)C(=O)O` (some centres not stated), the Activity result in the data set on Hs68 was “Non-toxic”. Also, the IC50 stood at 40.6 µM in the data set on A549 and 31.6 µM in the data set on MDA-MB-231.
As to `CC(=O)CC[C@@H](C)[C@H]1CC[C@H]2C3=C(C(=O)C[C@]12C)[C@@]1(C)CCC(=O)[C@@H](C)[C@@H]1CC3=O`, the Activity result in the data set on Hs68 is recorded as “Non-toxic”. The IC50 with A549 stood at 65.9 µM; with MDA-MB-231, 45.5 µM.
As to `C=C(CC[C@@H](C)[C@H]1CC[C@H]2C3=C(C(=O)C[C@]12C)[C@@]1(C)CC[C@@H](O)[C@](C)(O)[C@@H]1CC3=O)C(C)C(=O)O` (some centres not stated) [CAMPHORATIN C], the Activity entry with Hs68 is “Non-toxic”. For the same molecule, the IC50 in the data set with A549 is 48.8 µM; with MDA-MB-231, 62.8 µM.
Consider `C[C@@H]1[C@H](O)CC[C@]2(C)C3=C(C(=O)C[C@@H]12)[C@@H]1CC[C@H]([C@H](C)CCO)[C@@]1(C)[C@@H](O)C3=O`, for which the Activity entry with Hs68 is “Non-toxic”.
In the case of `C=C(CC[C@@H](C(=O)O)[C@H]1C[C@H](OC(C)=O)[C@@]2(C)C3=CC[C@H]4C(C)(C)[C@@H](O)CC[C@]4(C)C3=CC[C@]12C)C(C)C`, in the data set on Hs68, the Activity result is “Non-toxic”.
Take `C=C(CC[C@@H](C(=O)O)[C@H]1CC[C@@]2(C)C3=CC[C@H]4C(C)(C)[C@@H](O)CC[C@]4(C)C3=CC[C@]12C)C(C)C` [DEHYDROEBURICOIC ACID]: the Activity entry in the data set on Hs68 is “Non-toxic”.
`C=C(CC[C@@H](C)[C@H]1CC[C@H]2C3=C(C(=O)C[C@]12C)[C@@]1(C)CCC(=O)[C@](C)(O)[C@@H]1C[C@@H]3O)[C@@H](C)C(=O)O`: the Activity result with Hs68 is listed as “Non-toxic”. Besides, the IC50 is 66.3 µM in the data set on A549 and 67.2 µM with MDA-MB-231.
For `C=C(CC[C@@H](C)[C@H]1CC[C@H]2C3=C(C(=O)[C@H](O)[C@]12C)[C@@]1(C)CCC(=O)[C@@H](C)[C@@H]1CC3=O)[C@@H](C)C(=O)O`, in the data set on Hs68, the Activity result was “Non-toxic”.
As to `C/C(C=O)=C(/C)CC[C@@H](C)[C@H]1CC[C@H]2C3=C(C(=O)C[C@]12C)[C@@]1(C)CCC(=O)[C@@H](C)[C@@H]1CC3`, the Activity entry in the data set with Hs68 is recorded as “Non-toxic”.
In the case of `C=C(CC[C@@H](C)[C@H]1CC[C@H]2C3=C(C(=O)[C@H](O)[C@]12C)[C@@]1(C)CCC(=O)[C@@H](C)[C@@H]1CC3=O)[C@H](C)C(=O)O`, the Activity result in the data set with Hs68 was “Non-toxic”. Besides, the results for the IC50 with A549 and in the data set on MDA-MB-231 were 84.4 µM and 71.3 µM, respectively.
For the molecule `C=C(CC[C@@H](C(=O)O)[C@H]1C[C@H](O)[C@@]2(C)C3=C(CC[C@]12C)[C@@]1(C)CC[C@H](O)C(C)(C)[C@@H]1CC3)C(C)C` [SULFURENIC ACID], the Activity result in the data set on Hs68 was “Non-toxic”.
Turning to `C=C(CC[C@@H](C)[C@H]1CC[C@H]2C3=C(C(=O)C[C@]12C)[C@@]1(C)CC[C@@H](O)[C@](C)(O)[C@@H]1C[C@@H]3O)[C@@H](C)C(=O)O`, the Activity entry in the data set on Hs68 is “Non-toxic”.
With `C=C(CC[C@@H](C)[C@H]1CC[C@H]2C3=C(C(=O)C[C@]12C)[C@@]1(C)CCC(=O)[C@@H](C)[C@@H]1CC3=O)[C@@H](C)C(=O)O`, in the data set on Hs68, the Activity entry is on record as “Non-toxic”. Moreover, the IC50 turned out to be 41.4 µM in the data set with A549 and 33.4 µM with MDA-MB-231.
For the molecule `C=C(CC[C@@H](C(=O)O)[C@H]1C[C@H](O)[C@@]2(C)C3=CC[C@H]4C(C)(C)C(=O)CC[C@]4(C)C3=CC[C@]12C)C(C)C`, the Activity entry with Hs68 was “Non-toxic”.
